Laboratory results: ChEMBL document CHEMBL1129943, “5-aminocoumarans: dual inhibitors of lipid peroxidation and dopamine release with protective effects against central nervous system trauma and ischemia” (J Med Chem, 1997)
pIC50: −log10 of the molar value.

Experiments:
Assay type in all cases: functional
Rattus norvegicus [1] = species on record: Rattus norvegicus; test: Concentration required to reduce by 50% the amount of lipid peroxide formed in rat liver microsomes
Method in brief: (§1)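 Rat liver microsomes (S-9), 0.3 mg protein in 40 mM Tris-malate pH 7.4. Peroxidation started with a 1:1 mix of FeCl2 (0.25 mM) and NADPH (3 mM), then 1 h at 37 °C. Compound in DMSO added before incubation, tested up to 1 μM final. Thiobarbituric acid method read-out. Activity relative to DMSO vehicle; IC50 from four concentrations by nonlinear regression, otherwise % inhibition at 1 μM.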

Mus musculus [2] = species on record: Mus musculus; test: Percentage increase of locomotor activity in mice
Mus musculus [3] = test: Locomotor activity was measured in mice after 1 hour administration of methamphetamine; set-up: unit not given here
Mus musculus [4] = species on record: Mus musculus; test: Peroral dose required to reduce by 50% the score of excitatory behavior induced by intrathecal injection of ferrous chloride in mice; settings: central, read-out: ID50 (the source's name)
Method in brief: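 Male Slc:ICR mice, 5 weeks old, 10 per dose. Compound given orally 30 min before intrathecal 5 μL of 50 mM FeCl2 in saline (between L6 and S1). Vehicle was water, or 0.5% gum arabic suspension. Behaviour scored 0–5 (biting to death) from 15 min to 1 h. ID50 from three or four doses, relative to vehicle score.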

Rattus norvegicus [5] = species on record: Rattus norvegicus; test: Inhibition of lipid peroxidation by rat liver microsomes; set-up: concentration or dose not given beside the values; settings: dose or concentration not given here; method in brief: as §1

| SMILES | pIC50 (Rattus norvegicus [1]) | Increase (Mus musculus [2]) [%] | Locomotor activity (Mus musculus [3]) | ED50 (Mus musculus [4]) [mg/kg] | inhibition (Rattus norvegicus [5]) [%] |
| --- | --- | --- | --- | --- | --- |
| Cc1c(C)c2c(c(C)c1N)CC(C)(CCN(C)C)O2 (configuration not stated) |  | 115.2 | 2129 | 19 | 4 |
| Cc1c(C)c2c(c(C)c1NS(C)(=O)=O)CC(C)(C)O2 |  |  |  | > 100 | -1 |
| Cc1c(C)c2c(c([N+](=O)[O-])c1N)CC(C)(C)O2 |  |  |  | > 100 | 0 |
| Cc1c(C)c2c(c(C)c1Nc1ccc3c(c1)CC(C)(C)O3)CC(C)(C)O2 | 7.52 |  |  | > 25 |  |
| CCCNc1c(C)c(C)c2c(c1C)CC(C)(C)O2 |  |  |  | 51.1 | 24 |
| Cc1c(C)c2c(c(C)c1N)C(C(C)C)C(C)(C)O2 (configuration not stated) | 6.54 |  |  | 14 |  |
| CC1(C)Cc2cc(N)ccc2O1 |  |  |  | > 100 | 5 |
| CCC(=O)Nc1c(C)c(C)c2c(c1C)CC(C)(C)O2 |  |  |  | > 100 | 1 |
| CCOC(=O)Nc1c(C)c(C)c2c(c1C)CC(C)(C)O2 |  |  |  | > 100 | 1 |
| Cc1c(C)c2c(c(C)c1N)CC(C)(CSCCC(=O)O)O2 (configuration not stated) |  |  |  | 43 | 0 |
| Cc1ccc(S(=O)(=O)Nc2c(C)c(C)c3c(c2C)CC(C)(C)O3)cc1 |  |  |  | > 100 | 3 |
| Cc1cc2c(c(C)c1N)CC(C)(C)O2 |  |  |  | 16.3 | 14 |
| Cc1c(N)c(C)c2c(c1CC(C)C)OC(C)(C)C2 | 6.85 |  |  | 13.3 |  |
| Cc1c(N)c(C)c2c(c1CN1CCCCC1)OC(C)(C)C2 |  |  |  | > 50 | 3 |
| Cc1c(C)c2c(c(C)c1Nc1cccnc1)CC(C)(C)O2 |  |  |  | > 50 | 4 |
| Cc1cc(N)c(C)c2c1OC(C)(C)C2 |  |  |  | 32.3 | 19 |
| CC(C)=Cc1c(C)c(N)c(C)c2c1OC(C)(C)C2 | 6.52 |  |  | 21.9 |  |
| Cc1c(C)c2c(c(C)c1NC=O)CC(C)(C)O2 |  |  |  | > 100 | 0 |
| CC(=O)Nc1c(C)c(C)c2c(c1C)CC(C)(C)O2 |  |  |  | > 100 | -2 |
| COC(=O)/C=C\C1(C)Cc2c(C)c(N)c(C)c(C)c2O1 (configuration not stated) |  |  |  | > 100 | 38 |
| Cc1c(N)cc2c(c1C)OC(C)(C)C2 |  |  |  | 24.4 | 26 |
| Cc1c(C)c2c(c(N(C)C)c1N)CC(C)(C)O2 | 6.26 |  |  | 22.3 |  |
| CCNc1c(C)c(C)c2c(c1C)CC(C)(C)O2 |  |  |  | 38.9 | 16 |
| Cc1c(C)c2c(c(C)c1N)CC(C)(CSCCO)O2 (configuration not stated) |  |  |  | > 50 | 11 |
| Cc1c(N)c(C)c2c(c1CN(C)C)OC(C)(C)C2 |  |  |  | > 50 | 4 |

Now from value to compound, other results behind:

| pIC50 (Rattus norvegicus [1]) | SMILES | Increase (Mus musculus [2]) [%] | Locomotor activity (Mus musculus [3]) | ED50 (Mus musculus [4]) [mg/kg] | inhibition (Rattus norvegicus [5]) [%] |
| --- | --- | --- | --- | --- | --- |
| 7.15 | Cc1c(C)c2c(c(C)c1N)CC(C)(CN1CCN(c3ccccc3)CC1)O2 (configuration not stated) | 47.3 | 1484 | 13.1 |  |
| 6.52 | Cc1c(C)c2c(c(C)c1Nc1ccc(Cl)cc1)CC(C)(C)O2 |  |  | > 50 |  |
| 6.57 | Cc1c(C)c2c(c(C)c1N)CC(C)(CSc1ccccc1)O2 (configuration not stated) | 24.7 | <1098 | 24.7 |  |
| 6.52 | Cc1c(C)c2c(c(N)c1N)CC(C)(C)O2 |  |  | > 50 |  |
| 6.18 | Cc1c(C)c2c(c(C)c1N)CC(C)(C[S+]([O-])c1ccccc1)O2 (configuration not stated) |  |  | 31.3 |  |
| 6.52 | COCC1(C)Cc2c(C)c(N)c(C)c(C)c2O1 (configuration not stated) | 76.7 | 1934 | 20.1 |  |
| 6.54 | Cc1c(C)c2c(c(C)c1N)CC(C)(CNCc1ccccc1)O2 (configuration not stated) | 46.1 | 1340 | 9.1 |  |
| 6.55 | CCCSCC1(C)Cc2c(C)c(N)c(C)c(C)c2O1 (configuration not stated) | 56.4 | 1540 | 24.6 |  |
| 6.52 | Cc1ccc(C2c3c(C)c(N)c(C)c(C)c3OC2(C)C)cc1 (configuration not stated) |  |  | > 50 |  |
| 6.52 | Cc1c(C)c2c(c(C)c1N)CC(C)(CBr)O2 (configuration not stated) | 34.5 | 1115 | 16 |  |
| 6.55 | Cc1c(C)c2c(c(C)c1N)CC(C)(COCc1ccccc1)O2 (configuration not stated) | 64 | 1657 | 18.6 |  |
| 6.20 | Cc1c(C)c2c(c(C)c1N)CC(C)(CSc1ccncc1)O2 (configuration not stated) | 10.2 | <892 | 19.9 |  |
| 6.54 | Cc1c(C)c2c(c(C)c1N)C(c1ccc(C(C)C)cc1)C(C)(C)O2 (configuration not stated) |  |  | > 50 |  |
| 6.55 | Cc1c(C)c2c(c(C)c1Nc1ccccc1)CC(C)(C)O2 |  |  | > 50 |  |
| 6.66 | Cc1c(C)c2c(c(C)c1N)CC(C)(CSc1ccc(O)cc1)O2 (configuration not stated) |  |  | > 50 |  |
| 7.10 | Cc1c(C)c2c(c(C)c1N)CC(C)(CNCCCCc1ccccc1)O2 (configuration not stated) |  |  | 17 |  |

| pIC50 (Rattus norvegicus [1]) | SMILES | Increase (Mus musculus [2]) [%] | Locomotor activity (Mus musculus [3]) | ED50 (Mus musculus [4]) [mg/kg] | inhibition (Rattus norvegicus [5]) [%] |
| --- | --- | --- | --- | --- | --- |
| 6.10 | Cc1c(C)c2c(c(C)c1N)CC(C)(CS(=O)(=O)c1ccccc1)O2 (configuration not stated) |  |  | 36.6 |  |
| 6.54 | Cc1c(C)c2c(c(C)c1N)C(c1ccccc1)C(C)(C)O2 (configuration not stated) | 77.3 | 1845 | 24.8 |  |
| 6.39 | Cc1c(C)c2c(c(C)c1N)CC(C)(CN1CCOCC1)O2 (configuration not stated) | 103.1 | 3209 | 19.2 |  |
| 6.54 | Cc1c(C)c2c(c(C)c1N)CC(C)(CNCCc1ccccc1)O2 (configuration not stated) |  |  | 14.2 |  |
| 6.59 | Cc1c(C)c2c(c(C)c1N)CC(C)(CSCc1ccccc1)O2 (configuration not stated) | 33.6 | 1099 | 32 |  |
| 7.15 | Cc1c(C)c2c(c(C)c1N)CC(C)(CSc1nc3ccccc3s1)O2 (configuration not stated) | 45.3 | 1391 | 33.7 |  |
| 6.55 | Cc1c(C)c2c(c(C)c1N)C(c1ccc(F)cc1)C(C)(C)O2 (configuration not stated) | 181.3 | 2156 | 26.7 |  |
| 7.10 | Cc1c(C)c2c(c(C)c1N)CC(C)(CCc1ccc(F)cc1)O2 (configuration not stated) | 80.1 | 1185 | 11.5 |  |
| 6.54 | CCCc1ccc(C2c3c(C)c(N)c(C)c(C)c3OC2(C)C)cc1 (configuration not stated) |  |  | > 50 |  |
| 6.59 | Cc1c(C)c2c(c(C)c1N)CC(C)(CNc1ccccc1)O2 (configuration not stated) | 70.4 | 1812 | 15.7 |  |
| 7.15 | Cc1c(C)c2c(c(C)c1N)CC(C)(CN1CCN(C(c3ccccc3)c3ccccc3)CC1)O2 (configuration not stated) | 62.8 | 1664 | > 50 |  |
| 7.15 | Cc1c(C)c2c(c(C)c1N)CC(C)(CN1CCC(c3ccccc3)CC1)O2 (configuration not stated) | 1.8 | <482 | 10.4 |  |
| 7.30 | CCCCCc1ccc(C2c3c(C)c(N)c(C)c(C)c3OC2(C)C)cc1 (configuration not stated) |  |  | 42.2 |  |
| 6.12 | Cc1c(C)c2c(c(C)c1N)CC(C)(C)O2 | 31.5 | <509 | 7.8 |  |
| 6.66 | Cc1c(C)c2c(c(C)c1N)CC(C)(CSc1ccc(F)cc1)O2 (configuration not stated) | 61.8 | 1625 | 17.9 |  |
